Only some compounds are listed: those with a hit (about 2.5% of all), similar ones and a draw of the others.
Glyco luc inh – N-linked glycosylation inhibition; D54 ERlucT glycosylation luciferase reporter, 24 h; percent of 100 nM tunicamycin response; reporter increase, % at 12.5 µM; 0.23% of 360,000 active;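 active = mean luciferase reporter signal, scaled so untreated is 0 and the glycosylation-blocking control 100, at or above a set limit in every replicate; inconclusive = mean reaches the limit but not every replicate does; inactive = mean below the limit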;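 also: luciferase carries N-glycosylation sites so blocking glycosylation raises the light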
Env fusion inh – HIV envelope-mediated fusion inhibition | HeLa-JRFL Env/CEM21 cell fusion, luciferase | inhibition, % at 12.3 µM | 1.1% of 360,000 active | AID 651610;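 active = mean replicate inhibition score of at least 50 and every replicate individually at or above 50; inconclusive = only one of the two criteria met; inactive = mean below 50 and not all replicates reaching 50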
FN deposition inh – fibronectin deposition inhibition; inhibition, % at 12.6 µM; AID 743247; 0.086% of 350,000 active; AH1F fibroblasts, Alexa488-fibronectin deposition fluorescence, overnight;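 active = mean inhibition across replicates of 30% or more, regardless of how many single replicates reach that level; inconclusive = mean under 30% yet at least half of replicates reach 30%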
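Assay system: AH1F fibroblasts / Quantity: 10000 cells per well / Medium: DMEM plus 2% serum, read in PBS / Reagent: labelled fibronectin 24 nM / Dosing: single dose, pinned / Times: 1 h cell attachment, overnight exposure to compound and label / Signal: fluorescence, ex 485 nm, em 525 nm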
EWS-Fli inh – EWS/Fli transcriptional activity inhibition | A673 NR0B1-luciferase reporter, viability-normalised | inhibition, % at 12.6 µM | 0.67% of 350,000 active | AID 651661;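 active = mean inhibition of at least 50% after viability correction, with every replicate also passing that limit; inconclusive = mean reaches 50% but only one of two replicates passes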;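 also: firefly luciferase signal divided by Alamar Blue viability fluorescence both relative to DMSO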
AF4-AF9 inh – blocks AF4 peptide binding to human AF9. P42568. AlphaScreen, biotin-AF4 peptide binding to FLAG-AF9. inhibition, % at 10 µM. 0.47% of 350,000 active. AID 651704;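 active = every replicate reaching a set inhibition limit, whatever the replicate mean, cut at about 25% in these data; inconclusive = mean inhibition reaches that limit but some replicates miss it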
Target sequence (P42568 whole entry, looked up): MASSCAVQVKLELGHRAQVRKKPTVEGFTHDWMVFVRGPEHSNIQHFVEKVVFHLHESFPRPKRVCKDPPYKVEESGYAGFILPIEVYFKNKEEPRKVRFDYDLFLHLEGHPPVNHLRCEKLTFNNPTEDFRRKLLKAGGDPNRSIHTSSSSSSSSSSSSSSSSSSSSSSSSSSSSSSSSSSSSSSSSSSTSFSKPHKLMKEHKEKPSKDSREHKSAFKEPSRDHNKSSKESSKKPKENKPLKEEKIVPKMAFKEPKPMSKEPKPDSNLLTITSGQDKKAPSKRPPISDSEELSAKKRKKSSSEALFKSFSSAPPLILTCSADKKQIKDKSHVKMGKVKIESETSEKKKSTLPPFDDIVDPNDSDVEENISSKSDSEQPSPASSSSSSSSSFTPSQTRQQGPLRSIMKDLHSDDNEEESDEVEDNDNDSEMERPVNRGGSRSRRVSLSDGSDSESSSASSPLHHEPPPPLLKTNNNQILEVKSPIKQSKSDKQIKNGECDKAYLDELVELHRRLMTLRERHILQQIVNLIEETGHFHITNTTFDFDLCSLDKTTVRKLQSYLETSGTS
PAX8 reporter – lowers PAX8-driven luciferase in RMG-I cells; RMG-I TPO-luciferase reporter, SteadyGlo, 24 h; inhibition, % at 12.6 µM; 1.2% of 360,000 active;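 active = mean replicate inhibition at least 60% with every replicate also reaching 60%; inconclusive = only one of the two criteria is met; inactive = mean below 60% and not all replicates reaching 60%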;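 also: luciferase light reporting Pax8 driven TPO promoter activity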
Hits are given with their value; 0 = inactive; ? = inconclusive; - = not tested or not shown; ! = not confirmed by another sample; [ ] = another dose, or the depositor's remark.

SMILES | Glyco luc inh | Env fusion inh | FN deposition inh | EWS-Fli inh | AF4-AF9 inh | PAX8 reporter
COC(=O)[C@]1(Cc2ccccc2)N[C@H](CN(C)C(=O)Nc2ccccc2)[C@@H]2C(=O)N(Cc3ccccc3)C(=O)[C@@H]21 | 0 | 0 | 0 | 0 | 0 | 0
CCCNC(=O)Nc1ccc2c(c1)C(=O)N(C)C[C@@H](OC)[C@@H](C)CN(S(C)(=O)=O)[C@H](C)CO2 | - | - | 0 | - | 0 | 0
CC(C)CCOP(=O)(c1ccc(N(C)C)cc1)C(Nc1ccccc1)c1ccc(N(C)C)cc1 (stereo not drawn) | 0 | 0 | 0 | 0 | 0 | 0
Cc1ncc(CN2CCCC(C(=O)Nc3ccc(-c4ccco4)cc3)C2)cn1 (stereo not drawn) | 0 | 0 | 0 | - | 40 | 0
COC(=O)c1ccc(COc2ccccc2/C=C(\C#N)C(=O)Nc2c(C)cccc2C)cc1 | 37 | 0 | 0 | 0 | 0 | 0
CN(CCc1ccccc1)c1cc2c(c3c1ccn3C)C1CCC2O1 (stereo not drawn) | 0 | 0 | 0 | 0 | 27.6 | 0
C[C@@H]1CCCCO[C@H](CN(C)C)[C@H](C)CN([C@H](C)CO)C(=O)c2cc(NC(=O)Nc3ccc4c(c3)OCO4)ccc2O1 | - | 0 | - | 0 | 0 | 0
CCCC(=O)N1CCN(c2ccc(NC(=O)c3ccc([N+](=O)[O-])o3)cc2)CC1 | 0 | 0 | 0 | 58 | 0 | 90
CCNC(=O)[C@@H]1[C@@H](CO)[C@@H]2Cn3c(ccc(-c4ccc(F)cc4)c3=O)[C@H]1N2C(C)=O | - | - | - | 0 | 0 | 0
CC(Oc1cccc(Cl)c1)C(=O)Nc1nc(-c2ccccn2)cs1 (stereo not drawn) | 0 | 0 | 0 | 0 | 0 | 71
COc1cc(/C=C/C(=O)Nc2nnc(CC(C)C)s2)cc(OC)c1OC | 0 | 56.8 | 0 | 0 | 0 | 0
O=C(C[C@@H]1C=C[C@@H](NC(=O)c2ccccc2)[C@H](CO)O1)NCc1ccc(Oc2ccccc2)cc1 | - | 57[16.7 µM] | 0 | 0 | 0 | 0
COc1ccc(COCC23N=C4SCc5ccccc5CN4[C@H](c4ccccc4O2)[C@H]3COC(=O)c2ccccc2)cc1 | - | 69.3[16.7 µM] | - | 0 | 0 | 0
COc1ccc(C#Cc2ccc([C@@H]3[C@H]4CN(Cc5ccccc5F)CCCCN4[C@H]3CO)cc2)cc1 | - | - | - | 0 | - | 0
O=C(C[C@@H]1CC[C@H]2[C@@H](COC[C@H](O)CN2Cc2ccc(Oc3ccccc3)cc2)O1)Nc1nccs1 | - | 0 | 0 | 0 | 0 | 65.9
CCCC#Cc1cnc2c(c1)C(=O)N([C@@H](C)CO)C[C@@H](C)[C@H](CN(C)C(=O)Cc1cccnc1)O2 | - | 0 | 0 | 0 | 0 | -
O=C(Nc1ccc(N2CCCCC2)cc1)c1ccc([N+](=O)[O-])o1 | 0 | 0 | 0 | 0 | 0 | 0
C[C@@H]1CNC(=O)c2c(C(=O)NC3CCN(C(=O)OC(C)(C)C)CC3)ncn21 | 0 | 0 | 0 | 0 | 0 | 0
CCOC(=O)c1sc(NC(=O)Nc2ccccc2F)nc1C | 0 | 0 | 0 | - | - | 0
O=C(/C=C/c1ccccc1)c1ccc2c(c1)OCO2 | 0 | 0 | 0 | 0 | 0 | 0
COc1cc2[nH]c(=O)n3nc(-c4ccccc4)nc3c2cc1OC | 0 | - | - | - | - | -
C[C@H]1CN([C@@H](C)CO)S(=O)(=O)c2ccc(C#Cc3cccnc3)cc2O[C@H]1CN(C)C | - | 0 | 0 | 0 | 0 | -
Cc1ccccc1S(=O)(=O)N1C[C@@H]2N[C@H](C1)C2c1ccc(-c2cccc(C#N)c2)cc1 (stereo partly drawn) | - | - | 0 | 0 | - | 94!
C[C@@H]1CCCCO[C@@H](CN(C)C(=O)Nc2cccc3ccccc23)[C@H](C)CN([C@H](C)CO)C(=O)c2cc(NS(=O)(=O)c3ccccc3)ccc2O1 | - | 0 | 0 | 0 | 0 | 80
C[C@H]1CN([C@@H](C)CO)C(=O)c2cc(NC(=O)CCC(F)(F)F)ccc2O[C@@H]1CN(C)C(=O)Nc1ccc(C(F)(F)F)cc1 | - | - | - | 0 | 0 | 0
Cc1noc(C)c1S(=O)(=O)Nc1ccc2c(c1)C(=O)N([C@@H](C)CO)C[C@@H](C)[C@@H](CN(C)Cc1ccc(Cl)c(Cl)c1)OCCCC[C@@H](C)O2 | - | 0 | - | 0 | 0 | 65
O=C(COc1ccccc1C(=O)NCc1ccccn1)Nc1ccc(Br)cc1 | 0 | 0 | - | 64.8 | 0 | 0

Screens (PubChem)
